Screens (PubChem)
CASP6 VEID inh: human caspase-6 inhibitors, primary screen, biochemical, VEID-R110 fluorescence, single point, set 2; P55212; purified caspase-6, Z-VEID-R110 cleavage fluorescence; inhibition, % at 12.5 µM; 350,000 compounds, 0.53% hits;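 active means mean inhibition across replicates at least about 35%, with every replicate also reaching that limit, limit read from the data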;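 further: 0% = median of neutral control wells and 100% = no fluorescence left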
Target sequence (P55212 24-179 limits assumed): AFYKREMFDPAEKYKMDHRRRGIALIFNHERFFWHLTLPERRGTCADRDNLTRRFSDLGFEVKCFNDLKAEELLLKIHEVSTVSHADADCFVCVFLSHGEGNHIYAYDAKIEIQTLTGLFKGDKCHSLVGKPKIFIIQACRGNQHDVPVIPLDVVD
Target sequence (P55212 194-293 limits assumed): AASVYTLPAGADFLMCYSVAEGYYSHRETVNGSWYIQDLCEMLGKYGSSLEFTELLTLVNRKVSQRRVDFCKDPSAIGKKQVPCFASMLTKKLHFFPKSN
NSD2 HMT inh: NSD2 histone methyltransferase inhibitors, primary screen, biochemical, AlphaScreen, single concentration, set 2. inhibition, % at 12.5 µM. 310,000 compounds, 0.54% hits. NSD2 peptide methylation, 120 min. AID 743445, 2014; in the data active means inhibition above about 50%
FGF22 binding: binders of human FGF22 protein, primary screen, FGF22 synaptogenesis inhibitor project, biophysical, thermal shift, single point; activity (Tm shift, normalised), % at 9.99 µM; 340,000 compounds, 1.5% hits; recombinant FGF22 thermal shift, SYPRO orange fluorescence; percent of sucrose octasulfate shift, DMSO zero; Fibroblast growth factor 22 (Homo sapiens), Q9HCT0; AID 651658, 2012;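 active means mean Tm shift, scaled 0 neutral to 100 positive control, at about 1.3% or above, every replicate too, limit read from the data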
Target sequence (Q9HCT0 whole entry, looked up): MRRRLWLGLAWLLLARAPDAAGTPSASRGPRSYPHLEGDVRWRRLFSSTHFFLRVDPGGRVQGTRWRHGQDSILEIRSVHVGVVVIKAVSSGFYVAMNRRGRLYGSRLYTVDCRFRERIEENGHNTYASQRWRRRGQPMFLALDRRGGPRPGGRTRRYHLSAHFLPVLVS
SIRT5 inh: SIRT5 desuccinylase inhibitors, primary screen, biochemical, fluorescence imaging, single point, set 5 | inhibition, % at 15 µM | Purified SirT5, succinyl-peptide AMC, trypsin-coupled fluorescence | NAD-dependent protein deacylase sirtuin-5, mitochondrial (Homo sapiens), Q9NXA8 | 330,000 compounds, 1.1% hits; in the data active means inhibition above about 15%
UCH37 DUB inh: inhibitors of human UCH37 deubiquitinase, primary screen, biochemical, Ub-AMC cleavage, fluorescence | Ubiquitin carboxyl-terminal hydrolase isozyme L5 (Homo sapiens), Q9Y5K5 | inhibition, % (concentration not given with the values) | 330,000 compounds, 0.33% hits | AID 588478, 2011 | purified proteasome/UCH37;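 active means mean inhibition over replicate wells above about 20%, limit read from the data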;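 further: 0% = compound-free wells with enzyme and 100% = wells lacking proteasome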
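Schedule: 30 min plus 25 min, room temperature / Material: human UCH37 within purified proteasomes / Technique: AMC fluorescence intensity at 355/460 nm / Buffer or medium: pH 7.4 Tris-HCl (50 mM) with ovalbumin, ATP-MgCl2, DTT / Controls: wells without proteasome as full block, compound-free enzyme plus substrate as uninhibited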
Alpha artifact: AlphaScreen signal interference with preloaded methylated product, dose response, artefact control for NSD2 inhibitor project, biochemical, cherry-picked samples. shares compounds with NSD2 HMT inh. AlphaScreen artifact counterscreen, preloaded methylated H4 peptide. AC35, µM (titrated, usually from 10 µM), inactives show at the highest dose activity change, negative = signal loss. 1,500 compounds, 9.4% hits; call rule not given here
* marks the source's active call; other numbers are inactive results; nt = not tested or not shown. An excerpt weighted towards active compounds, which were near 2.6% of everything screened.

SMILES | CASP6 VEID inh | NSD2 HMT inh | FGF22 binding | SIRT5 inh | UCH37 DUB inh | Alpha artifact
CC(=O)c1ccc(-n2c(-c3cc(-c4ccco4)[nH]n3)n[nH]c2=S)cc1 | nt | 59* | nt | nt | 0 | -6%
COc1ccccc1N1CCN(S(=O)(=O)CCNC(=O)c2ccc(Br)o2)CC1 | -2 | 76* | 0 | 0 | 5 | -1%
O=C(CSc1ccccc1Cl)N1CCC(c2nc3ccccc3s2)CC1 | nt | 0 | nt | nt | 6 | nt
O=C(N/N=C1\C/C(=N\NC(=O)c2ccncc2)c2ccccc21)c1ccncc1 | 90* | 108* | 0 | 0 | nt | -2%
COC1=CC(=O)c2c(ccc3ncnc(N)c23)C1=O | 100* | 122* | 0 | 3 | nt | 3%
Cc1ccccc1NCC(=O)NN=Cc1ccc2c(c1)OCO2 | nt | nt | nt | nt | 6 | nt
CC(=NOC(=O)NC(C)C)c1sc(-c2ccc(Cl)cc2)nc1C | nt | nt | nt | nt | 3 | nt
CC(C)NC(=O)N(C)C[C@@H]1OCCCC[C@H](C)Oc2ccc(NC(=O)C3CCCCC3)cc2C(=O)N([C@@H](C)CO)C[C@@H]1C | -4 | nt | 0 | 1 | nt | nt
CC(C)NC(=O)Nc1ccc2c(c1)C(=O)N([C@H](C)CO)C[C@H](C)[C@@H](CN(C)C(=O)Nc1ccc3c(c1)OCO3)OCCCC[C@@H](C)O2 | 0 | nt | 0 | -2 | nt | nt
CCOC(=O)c1c(C#N)c(SCC(=O)Nc2ccc(OC)cc2)nc2c1CN(CC)CC2 | nt | 70* | nt | nt | 3 | -3%
Cc1ccc2cccc(OCc3ccc(F)cc3)c2n1 | 1 | -2 | 0 | -3 | 0 | nt
Fc1ccc(N2CCN(c3ccc4c(C(F)(F)F)cc(C(F)(F)F)nc4n3)CC2)cc1 | nt | 121* | nt | nt | 4 | -2%
CC(=O)NC1=NN(C(C)=O)C(C)(c2cccc([N+](=O)[O-])c2)S1 (stereo not given) | -1 | 99* | 0 | -2 | 1 | 2%
CCCCn1c(NC(=O)c2ccccc2Cl)c(C#N)c2nc3ccccc3nc21 | nt | 114* | nt | nt | -92 | 4%
O=[N+]([O-])c1ccc(S(=O)(=O)N/N=C/c2ccc3c(c2)OCO3)cc1 | 7 | -1 | 0 | 1 | nt | nt
CC(Nc1ccc2ccccc2c1)C(=O)N/N=C/c1ccncc1 (stereo not given) | 61* | 141* | 0 | 1 | nt | -4%
CCOc1ccc(C2C(C(=O)c3ccc(C)o3)=C(O)C(=O)N2Cc2cccnc2)cc1 (stereo not given) | 0 | -11 | 0 | 4 | 10 | nt
Cc1ccc(NC(=O)CC2=NC(=O)C(CC(=O)Nc3ccccc3F)S2)cc1 (stereo not given) | 2 | 71* | 1 | 2 | -21 | 0%
Cc1ccc(-n2c(C)cc(C=NNC(=O)CC3(C)OCCO3)c2C)cc1 | nt | nt | nt | nt | 6 | nt
O=C(CNC(=O)c1ccccc1)N/N=C/c1cc(Br)ccc1O | -7 | -4 | 0 | 2 | nt | nt
COc1ccc(C(C)=NNC(=O)CCC(=O)Nc2ccc(Cl)cc2Cl)c(OC)c1 | nt | nt | nt | nt | -1 | nt
NC(=NCc1ccc2c(c1)OCO2)NC(=O)c1ccccc1 | 7 | 88* | nt | -3 | 24* | 0%
Cc1cc(C)c2c(c1)N[C@H](c1cccs1)[C@@H]1CCO[C@H]21 | -2 | 50* | 0 | 0 | 4 | -1%
COc1ccc(CCNC(=O)C2CCN(C(=O)c3ccccc3C)CC2)cc1 | 1 | 51* | 0 | -2 | 2 | -2%
COc1ccc(-c2nnc(SCC(=O)c3ccc(O)cc3O)o2)cc1 | 4 | 81* | 0 | 0 | 4 | -3%
Oc1ccc(NCc2cccc(OCc3ccc(F)cc3)c2)cc1 | 38* | 59* | -1 | -1 | -3 | -5%
CC(SCc1ccccc1)C(=O)NN=Cc1cc2c(cc1Br)OCO2 (stereo not given) | nt | nt | nt | nt | 1 | nt
CCc1ccc(NC(=S)Nc2cccc3cnccc23)cc1 | 2 | 98* | 0 | 3 | 0 | 0%
